Most compounds without a hit are left out; they make up all but 3.5% or so of the library.
RGS4 block: human RGS4 inhibition; P49798; HEK293 M3R/RGS4 inducible, Fluo-4 calcium flux; stronger effect = higher value; triggered by carbachol at its EC20; B-score at 10 µM; actives 0.45% (n = 310,000); AID 463165;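 active means B-score, a plate-corrected calcium signal, over three deviations above library mean, with baseline fluorescence within five deviations of library mean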;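 further: RGS4 expression induced by doxycycline in cells with stable M3 receptor; B-score is computed from the integrated fluorescence ratio over baseline after carbachol; higher B-score means a larger calcium signal and so more RGS4 inhibition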
Target sequence (P49798 whole entry, looked up): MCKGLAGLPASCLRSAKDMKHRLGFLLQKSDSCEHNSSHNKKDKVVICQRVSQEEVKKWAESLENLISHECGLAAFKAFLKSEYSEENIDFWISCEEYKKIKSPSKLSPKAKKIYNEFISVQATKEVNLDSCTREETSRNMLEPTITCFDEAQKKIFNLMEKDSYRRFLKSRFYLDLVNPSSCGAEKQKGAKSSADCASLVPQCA
MrgX1 allo act: allosterically activates human MrgX1 receptor signaling | MrgX1-HEK293, Fluo-4 calcium flux, FDSS; stronger effect = higher value | Q96LB2 | actives 0.63% (n = 310,000) | B-score at 10 µM | AID 588675;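 active means plate-corrected calcium response at least 3 library SD above typical, normal starting fluorescence, not activating the receptor alone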;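 further: compound read alongside a low EC10 to EC30 dose of BAM8-22 agonist; peak minus trough fluorescence over baseline measured at the second addition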
Target sequence (Q96LB2 whole entry, looked up): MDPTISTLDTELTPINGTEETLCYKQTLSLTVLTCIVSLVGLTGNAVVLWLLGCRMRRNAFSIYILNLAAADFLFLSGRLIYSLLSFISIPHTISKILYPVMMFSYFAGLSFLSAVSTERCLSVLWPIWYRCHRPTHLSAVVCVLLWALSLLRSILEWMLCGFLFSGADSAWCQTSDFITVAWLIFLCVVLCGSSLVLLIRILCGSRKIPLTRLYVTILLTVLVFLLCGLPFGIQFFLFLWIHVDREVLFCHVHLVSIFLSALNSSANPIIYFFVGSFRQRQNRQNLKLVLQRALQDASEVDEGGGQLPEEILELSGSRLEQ
MrgX1 antagonist: human MrgX1 receptor antagonism, primary screen | B-score at 10 µM | AID 588676 | actives 1.3% (n = 310,000) | MRGX1-HEK293 calcium flux, Fluo-4, BAM8-22 antagonism; stronger effect = lower value | Q96LB2;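 active means calcium-response B-score plate-corrected more than 3 library SD below zero, starting fluorescence within 5 deviations, no agonist response on first addition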;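 further: peak minus trough fluorescence over baseline after final BAM8-22 challenge near maximal dose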
MrgX1 agonist: activates human MrgX1 receptor signaling | actives 0.44% (n = 310,000) | B-score at 10 µM | MrgX1-HEK293 cells, Fluo-4 calcium fluorescence, agonist mode; stronger effect = higher value | Q96LB2;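 active means calcium response B-score plate-corrected fluorescence ratio at least 3 library SD, with starting fluorescence B-score inside 5 SD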
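Test system: Stable human MrgX1 HEK293 cell line | Schedule: Overnight plating before 1 h dye loading | Read-out basis: Baseline-normalised fluorescence change ratio, B-scored | Detection: Kinetic calcium dye fluorescence, Fluo-4 NW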
RGS4 act: RGS4 potentiation or activation; HEK293 M3R/inducible RGS4, carbachol calcium flux Fluo4; stronger effect = lower value; B-score at 10 µM; actives 0.92% (n = 310,000); AID 463111;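 active means B-score of the integrated calcium signal more than 4 SD below the library mean, with starting fluorescence not abnormally high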;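 further: negative B-score means reduced calcium response which marks RGS4 activation or potentiation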
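Assay system: HEK293 FlpIn-TREx cells, stable M3R, doxycycline-inducible RGS4 / Probe or stimulus: carbachol, ECmax concentration / Times: overnight RGS4 induction, 30 min dye load 37 °C, 20 min compound RT / Signal: kinetic calcium fluorescence imaging with Fluo4-AM dye, 2 µM / Measure: Agonist-evoked peak-minus-minimum fluorescence over baseline, integrated ratio, B score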
MrgX1 ant reconf: confirmation of human MrgX1 receptor antagonists; actives 19% (n = 2,300); MrgX1-HEK293, BAM8-22 calcium flux, Fluo-4; stronger effect = lower value; remaining BAM8-22 calcium response % of control (stronger effect = lower value), % at 10 µM; shares compounds with MrgX1 antagonist;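 active means remaining agonist calcium response no higher than 100% minus 3 SD of agonist-only control wells, with starting fluorescence near control levels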;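 further: agonist BAM8-22 given at a near maximal EC90 to ECmax level; peak minus minimum fluorescence divided by baseline after agonist addition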
HEK293 Ca flux: MrgX1 antagonist counter-screen hit in parental HEK293 cells | fluorescence ratio F(max-min)/F0 at 10 µM | Fluo-4 calcium fluorescence, FDSS | AID 624111 | shares compounds with MrgX1 antagonist | actives 2% (n = 4,000);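 active means duplicate-averaged calcium fluorescence ratio at least three times the standard deviation of buffer wells, a nonspecific response in parental cells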
HEK293 Ca counter: counter-screen for MrgX1 allosteric activators: effect in parental HEK293 cells | fluorescence ratio F(max-min)/F0 at 10 µM | parental HEK293 calcium flux, Fluo-4 fluorescence ratio; stronger effect = higher value | shares compounds with MrgX1 antagonist | actives 0.4% (n = 4,000) | AID 624114;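 active means calcium fluorescence ratio, averaged over duplicates, at least 3 SD of the buffer-well ratio, meaning a nonspecific response in receptor-free cells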;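 further: untransfected parental HEK293 lacking MrgX1 used as counterscreen for MrgX1 allosteric activators; fluorescence change taken during the second addition on a kinetic imager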
HEK293 Ca cntr2: counter-screen for MrgX1 activators: effect in parental HEK293 cells | shares compounds with MrgX1 antagonist | Fluo-4 calcium fluorescence (FDSS); stronger effect = higher value | fluorescence ratio F(max-min)/F0 at 10 µM | actives 8.7% (n = 4,000);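 active means calcium fluorescence ratio at least three times the spread of buffer wells, meaning a non-specific response in parental cells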
Numbers without * were called inactive; i = inactive; · = no result given.

SMILES	RGS4 block	MrgX1 allo act	MrgX1 antagonist	MrgX1 agonist	RGS4 act	MrgX1 ant reconf	HEK293 Ca flux	HEK293 Ca counter	HEK293 Ca cntr2
CSc1ccccc1OCc1cc(C(=O)N2CCCC(C)C2)no1 (centres undefined)	i	i	-5.7*	i	i	i	i	i	i
O=C(O)c1ccc(N/N=C/C2=Cc3ccccc3OC2)cc1	i	i	i	i	i	·	·	·	·
COc1cc2c(cc1OC)C(c1ccc(N(C)C)cc1)NCC2 (centres undefined)	i	i	i	i	i	·	·	·	·
O=c1[nH]c(NCCO)nc2c1C1(CCCCC1)Cc1ccccc1-2	·	i	i	i	·	·	·	·	·
CCCCCNC(=O)c1cc(S(=O)(=O)N2CCCCC2)ccc1F	i	i	-7.9*	i	i	i	i	i	i
Cc1csc(NC(=O)c2ccc(Cn3nc(C)c(Br)c3C)o2)n1	i	i	-4.8*	i	i	74%*	i	i	i
CCc1nc(N2CCOCC2)c(C#N)c2c1CCCC2	i	i	i	i	i	·	·	·	·
Cc1cccc(-n2nnc(C(=O)NCc3ccccc3)c2N)c1	i	i	-8.4*	i	i	i	i	i	i
COCCCNC(=S)N1CCN(c2nc(C)nc3sc4c(c23)CCCC4)CC1	i	i	-6.6*	i	i	i	i	i	i
CC(C)c1ccc(/C=C(\c2nc3ccccc3[nH]2)S(=O)(=O)c2ccccc2)cc1	i	i	i	i	i	·	·	·	·
Cc1ccc(C(=O)Nc2nnc(NC(=S)Nc3ccccc3)s2)cc1	i	i	i	i	i	·	·	·	·
Cc1cc(COc2ccccc2)oc1C(=O)O	i	i	i	i	i	·	·	·	·
O=C(O)c1ccc(N=Nc2c(O)[nH]c3ccccc23)cc1	i	i	i	i	i	·	·	·	·
COc1ccc(-c2cc3cc(OC)c(OC)cc3c(C)n2)cc1C	i	i	i	i	i	·	·	·	·
CCN1CCN(c2nc3c(c(=O)[nH]c(=O)n3C)n2CCSc2nc3ccccc3s2)CC1	i	i	-6.3*	i	i	i	i	i	i
O=C(OCC(=O)N1CCCc2ccccc21)c1cc(S(=O)(=O)N2CCOCC2)ccc1Cl	i	i	-4.5*	i	i	i	i	i	i
COc1cc(OC)c(N(C)S(=O)(=O)c2cccc(C(=O)OCC(=O)NCc3ccco3)c2)cc1Cl	i	i	i	i	i	·	·	·	·
O=C1C2CC=CCC2C(=O)N1Cc1ccccc1Cl (centres undefined)	i	i	i	i	i	·	·	·	·
CCC(C)(C)C1CCc2[nH]nc(C(=O)NC(C)C)c2C1 (centres undefined)	·	i	i	i	·	·	·	·	·
CC(NC(N)=O)C(=O)OCc1ccc(Cl)cc1Cl (centres undefined)	i	i	-8.2*	i	i	i	i	i	i
Cc1cc(C)c(C(=O)OCC(=O)Nc2cccc(S(=O)(=O)N3CCCCC3)c2)c(C)c1	i	i	-11*	i	i	i	i	i	i
COCCn1nnnc1C(c1ccc(OC)cc1)N1CCN(c2ccccc2F)CC1 (centres undefined)	i	i	-5.7*	i	i	i	i	i	i
CCSC1=C(C#N)C(c2ccc(C)o2)CC(=O)N1 (centres undefined)	i	i	i	i	i	·	·	·	·
O=C(O)CSCC(=O)N1N=C2/C(=C/c3ccccc3)CCCC2C1c1ccccc1 (centres undefined)	i	i	i	i	i	·	·	·	·
Cc1cc(C)c(OCCNC(=O)c2ccccc2Sc2ccccc2C#N)c(C)c1	i	i	i	i	i	·	·	·	·
SMILES	RGS4 block	MrgX1 allo act	MrgX1 antagonist	MrgX1 agonist	RGS4 act	MrgX1 ant reconf	HEK293 Ca flux	HEK293 Ca counter	HEK293 Ca cntr2
COc1ccc(C2SCC(=O)N2CC23CC4CC(CC(C4)C2)C3)cc1 (centres undefined)	i	i	-5.2*	i	i	i	i	i	i
CCOc1ccc(NS(=O)(=O)c2ccc(C(=O)NCC3(N(C)C)CCCCC3)cc2)cc1	i	i	i	i	i	·	·	·	·
COc1ccccc1CNC(=O)CN(c1ccc(C)cc1)S(=O)(=O)c1c(C)nn(C)c1C	i	i	i	i	i	·	·	·	·
CC(C)(C)C(=O)Nc1sc2c(c1C#N)CCN(Cc1ccccc1)C2	i	i	-5.1*	i	i	i	i	i	i
Cc1cc(NCCO)c2ccccc2n1	i	i	-4.6*	i	i	i	i	i	i
O=C(Oc1ccc(Cl)c2cccnc12)N1CCOCC1	i	i	i	i	i	·	·	·	·
Cc1cccc2sc(NNC(=O)c3cc(=O)c4ccccc4o3)nc12	i	i	i	i	i	·	·	·	·
CN(Cc1cn[nH]c1-c1ccc(-c2ccccc2)cc1)CC1CCOCC1	i	i	i	i	i	·	·	·	·
CCC(C(=O)NCc1ccco1)n1nc(C)n2c(cc3occc32)c1=O (centres undefined)	i	i	i	i	i	·	·	·	·
Cc1ccc2c(c1)/C(=C/c1ccco1)C(=O)N2	i	i	i	i	i	·	·	·	·
Clc1ccc(C(c2ccccc2)N2CCNCC2)cc1 (centres undefined)	i	i	-6.3*	i	i	i	i	i	i
COc1ccc2[nH]c(=O)c(CN(c3ccc(C)c(C)c3)S(C)(=O)=O)cc2c1	i	i	-4.5*	i	i	i	i	i	i
O=C(COc1cc(Cl)ccc1Cl)Nc1nnc(C2CC2)s1	i	i	-4.6*	i	i	i	i	i	i
Brc1ccc(OCCCCN2CCCCC2)cc1	i	i	i	i	i	·	·	·	·
CC(C)OCCCN(C)C1CCN(S(=O)(=O)c2csc(C(N)=O)c2)CC1	i	i	i	i	i	·	·	·	·
CN(C)c1ccc(/C=C/c2ccc3ccccc3n2)cc1	i	i	-6.9*	i	i	i	0.55*	i	i
CCc1cccc(CC)c1NC(=O)CSc1nc2ccc(N3C(=O)C4C5C=CC(C5)C4C3=O)cc2s1 (centres undefined)	i	i	-8.2*	i	i	i	i	i	i
CCOc1ccc(C2C(C#N)=C(N)Oc3cc(C)n(CCN(C)C)c(=O)c32)cc1OCC (centres undefined)	i	i	-4.5*	i	i	i	i	i	i
